What all share (assay type): functional
The test system of test [1] is Staphylococcus aureus. The test can be described thus: Antibacterial activity against Staphylococcus aureus ATCC 9144 after 24 hrs by paper disk diffusion technique. An outline of the steps:
(§1)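 Paper disc diffusion. Nutrient agar autoclaved 120 °C, 30 min, then inoculated at 40–50 °C with 1 ml/100 ml of a 10⁵ cfu/ml suspension matched to McFarland standard and poured to 3–4 mm. Discs impregnated with compound in dimethyl formamide are laid on the solidified agar. Plates are held 1 h at room temperature, then 24 h at 37 °C.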
In general terms: A growth-free zone around the sample is the usual read-out of agar diffusion tests.

The test system of test [2] is Staphylococcus epidermidis. The test can be described thus: Antibacterial activity against Staphylococcus epidermidis ATCC 155 after 24 hrs by paper disk diffusion technique. An outline of the steps: as §1
Test [3] concerns Micrococcus luteus. The test can be described thus: Antibacterial activity against Micrococcus luteus ATCC 4698 after 24 hrs by paper disk diffusion technique. An outline of the steps:
as §1

Test [4] relates to Bacillus cereus. Nature of the test: Antibacterial activity against Bacillus cereus ATCC 11778 after 24 hrs by paper disk diffusion technique. An outline of the steps:
as §1

In test [5] the test system is Escherichia coli. The test can be described thus: Antibacterial activity against Escherichia coli ATCC 25922 after 24 hrs by paper disk diffusion technique. An outline of the steps: as §1
Test [6] deals with Pseudomonas aeruginosa. The test can be described thus: Antibacterial activity against Pseudomonas aeruginosa ATCC 2853 after 24 hrs by paper disk diffusion technique. An outline of the steps:
as §1

Test [7] has as its system Klebsiella pneumoniae. The test can be described thus: Antibacterial activity against Klebsiella pneumoniae ATCC 11298 after 24 hrs by paper disk diffusion technique. An outline of the steps:
as §1

Test [8] concerns Aspergillus niger. Nature of the test: Antifungal activity against Aspergillus niger ATCC 9029 after 48 hrs by paper disk diffusion technique. An outline of the steps:
(§2)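 Fungal disc diffusion. Autoclaved (120 °C, 30 min) medium is inoculated at 40–50 °C with 1 ml/100 ml of a 10⁵ cfu/ml McFarland-matched suspension and poured to 3–4 mm. Compound-impregnated paper discs in dimethyl formamide are applied. Plates are held 1 h at room temperature, then incubated 48 h at 37 °C.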

The subject of test [9] is Aspergillus fumigatus. Nature of the test: Antifungal activity against Aspergillus fumigatus ATCC 46645 after 48 hrs by paper disk diffusion technique. An outline of the steps:
as §2

In test [10] the test system is Staphylococcus aureus. Nature of the test: Antibacterial activity against Staphylococcus aureus ATCC 9144 after 24 hrs by agar streak dilution method. The settings on record: ATCC 9144, 24 h. An outline of the steps: (§3)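 Agar streak dilution MIC. Stock […] in dimethyl formamide. Graded quantities go into molten sterile nutrient agar, poured at 40–50 °C to 3–4 mm depth and left to solidify. Plates are streaked with about 10⁵ cfu/ml bacterial suspension and incubated 24 h at 37 °C. MIC is the lowest concentration with no visible growth.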

The subject of test [11] is Staphylococcus epidermidis. The test can be described thus: Antibacterial activity against Staphylococcus epidermidis ATCC 155 after 24 hrs by agar streak dilution method. The settings on record: ATCC 155, 24 h. An outline of the steps:
as §3

For test [12], the system named is Micrococcus luteus. Nature of the test: Antibacterial activity against Micrococcus luteus ATCC 4698 after 24 hrs by agar streak dilution method. The settings on record: NCTC 2665, 24 h. An outline of the steps: as §3
Test [13] has as its system Bacillus cereus. The test can be described thus: Antibacterial activity against Bacillus cereus ATCC 11778 after 24 hrs by agar streak dilution method. The settings on record: ATCC 11778, 24 h. An outline of the steps:
as §3

The subject of test [14] is Escherichia coli. Nature of the test: Antibacterial activity against Escherichia coli ATCC 25922 after 24 hrs by agar streak dilution method. The settings on record: ATCC 25922, 24 h. An outline of the steps:
as §3

The subject of test [15] is Pseudomonas aeruginosa. The test can be described thus: Antibacterial activity against Pseudomonas aeruginosa ATCC 2853 after 24 hrs by agar streak dilution method. The settings on record: ATCC 2853, 24 h. An outline of the steps: as §3
The subject of test [16] is Klebsiella pneumoniae. Nature of the test: Antibacterial activity against Klebsiella pneumoniae ATCC 11298 after 24 hrs by agar streak dilution method. The settings on record: ATCC 11298, 24 h. An outline of the steps:
as §3

Test [17] relates to Aspergillus niger. The test can be described thus: Antifungal activity against Aspergillus niger ATCC 9029 after 48 hrs by agar streak dilution method. The settings on record: ATCC 9029, 48 h. An outline of the steps:
(§4)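 Fungal agar streak dilution. Stock […] in dimethyl formamide. Graded quantities go into molten sterile Sabouraud dextrose agar, poured at 40–50 °C to 3–4 mm depth and left to solidify. Plates are inoculated with about 10⁵ cfu/ml suspension and incubated 48 h at 37 °C. MIC is the lowest concentration with no visible growth.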

Test [18] deals with Aspergillus fumigatus. The test can be described thus: Antifungal activity against Aspergillus fumigatus ATCC 46645 after 48 hrs by agar streak dilution method. The settings on record: ATCC 46645, 48 h. An outline of the steps: as §4

Values after ≈ are worked out from the molar mass of the structure shown.

The MIC is the lowest concentration found to suppress growth. For `O=c1c2cc(Br)cc(Br)c2nc(-c2ccccc2)n1/N=C/C=C/c1ccccc1`, the “inhibition zone (IZ)” value in test [1] came to 20 mm; in test [2], 24 mm; in test [3], 21 mm; in test [4], 23 mm; in test [5], 25 mm; in test [6], 19 mm. Also, the results for the “inhibition zone (IZ)” value in test [7], in test [8] and in test [9] were 25 mm, 24 mm and 22 mm, respectively. The MIC in [10] came to 23.8 µg/mL (≈ 46.7 µM); in test [11], 21.4 µg/mL (≈ 42 µM); in test [12] it was 22.8 µg/mL (≈ 44.8 µM); in test [13], 21.9 µg/mL (≈ 43 µM); in [14], 20.1 µg/mL (≈ 39.5 µM); in test [15] it was 25.1 µg/mL (≈ 49.3 µM). Further, the minimal inhibitory concentration (MIC) was determined as 19.8 µg/mL (≈ 38.9 µM) in test [16], 11.8 µg/mL (≈ 23.2 µM) in [17] and 14.6 µg/mL (≈ 28.7 µM) in [18].
Consider `O=c1c2cc(Br)cc(Br)c2nc(-c2ccccc2)n1/N=C/c1ccc(Cl)cc1`, for which the “inhibition zone (IZ)” value amounted to 19 mm in [1]; 20 mm in [2]; 23 mm in test [3]; 19 mm in test [4]; 27 mm in test [5]; 26 mm in [6]. Moreover, the “inhibition zone (IZ)” value is recorded as 25 mm in [7], 25 mm in [8] and 22 mm in [9]. The MIC in [10] came out at 28.4 µg/mL (≈ 54.9 µM); in test [11], 25.6 µg/mL (≈ 49.5 µM); in test [12] it was 33.8 µg/mL (≈ 65.3 µM); in [13], 36.1 µg/mL (≈ 69.7 µM); in test [14] it was 20.2 µg/mL (≈ 39 µM); in [15], 22.8 µg/mL (≈ 44 µM). The MIC was 21.8 µg/mL (≈ 42.1 µM) in test [16], 10.2 µg/mL (≈ 19.7 µM) in test [17] and 12.6 µg/mL (≈ 24.3 µM) in [18].
In the case of `O=c1c2cc(Br)cc(Br)c2nc(-c2ccccc2)n1/N=C/c1cccc([N+](=O)[O-])c1`, the “inhibition zone (IZ)” value in [1] was found to be 21 mm; in test [2], 22 mm; in [3], 23 mm; in [4] it was 22 mm; in test [5], 26 mm; in test [6] it was 19 mm. Further, the results for the “inhibition zone (IZ)” value in [7], in test [8] and in test [9] were 21 mm, 25 mm and 23 mm, respectively. In addition, the MIC in test [10] was 22.6 µg/mL (≈ 42.8 µM); in test [11], 21.8 µg/mL (≈ 41.3 µM); in [12], 30.1 µg/mL (≈ 57 µM); in test [13], 23.6 µg/mL (≈ 44.7 µM); in test [14], 19.8 µg/mL (≈ 37.5 µM); in [15], 36.1 µg/mL (≈ 68.4 µM). For the same compound, the MIC in [16] came to 34.6 µg/mL (≈ 65.5 µM); in test [17], 10.7 µg/mL (≈ 20.3 µM); in test [18], 11.6 µg/mL (≈ 22 µM).
Turning to `O=c1c2cc(Br)cc(Br)c2nc(-c2ccccc2)n1/N=C/c1ccccc1`, the “inhibition zone (IZ)” value in [1] is 17 mm; in test [2], 18 mm; in test [3] it was 19 mm; in [4], 20 mm; in [5] it was 17 mm; in test [6], 19 mm. Further, the figures for the “inhibition zone (IZ)” value in test [7], in [8] and in [9] were 21 mm, 24 mm and 22 mm, respectively. The MIC in test [10] was found to be 35.4 µg/mL (≈ 73.3 µM); in [11] it was 33.6 µg/mL (≈ 69.5 µM); in [12], 31.8 µg/mL (≈ 65.8 µM); in [13], 29.4 µg/mL (≈ 60.8 µM); in test [14], 33.4 µg/mL (≈ 69.1 µM); in [15], 28.7 µg/mL (≈ 59.4 µM). Also, the MIC in [16] came out at 27.7 µg/mL (≈ 57.3 µM); in [17] it was 9.7 µg/mL (≈ 20.1 µM); in test [18], 11.1 µg/mL (≈ 23 µM).
For the compound `O=c1c2cc(Br)cc(Br)c2nc(-c2ccccc2)n1/N=C/c1ccc(O)cc1`, the “inhibition zone (IZ)” value in [1] amounted to 24 mm; in test [2] it was 22 mm; in test [3], 26 mm; in [4] it was 21 mm; in test [5], 23 mm; in test [6], 25 mm. In addition, the “inhibition zone (IZ)” value came to 27 mm in test [7], 24 mm in test [8] and 21 mm in test [9]. In addition, the minimum inhibitory concentration (MIC) was found to be 17.3 µg/mL (≈ 34.7 µM) in test [10]; 20.9 µg/mL (≈ 41.9 µM) in test [11]; 17.2 µg/mL (≈ 34.5 µM) in [12]; 19.3 µg/mL (≈ 38.7 µM) in test [13]; 21.8 µg/mL (≈ 43.7 µM) in [14]; 22.6 µg/mL (≈ 45.3 µM) in [15]. Also, the MIC in test [16] worked out at 19 µg/mL (≈ 38.1 µM); in test [17], 9.1 µg/mL (≈ 18.2 µM); in test [18] it was 10.7 µg/mL (≈ 21.4 µM).
In the case of `COc1cc(/C=N/n2c(-c3ccccc3)nc3c(Br)cc(Br)cc3c2=O)cc(OC)c1OC`, the “inhibition zone (IZ)” value in test [1] came to 26 mm; in test [2] it was 25 mm; in test [3], 24 mm; in test [4], 23 mm; in [5], 27 mm; in test [6] it was 24 mm. In addition, the figures for the “inhibition zone (IZ)” value in test [7], in test [8] and in [9] were 28 mm, 26 mm and 24 mm, respectively. For the same compound, the MIC was found to be 18.9 µg/mL (≈ 33 µM) in test [10]; 19.1 µg/mL (≈ 33.3 µM) in test [11]; 18.8 µg/mL (≈ 32.8 µM) in test [12]; 21.7 µg/mL (≈ 37.9 µM) in [13]; 18.2 µg/mL (≈ 31.7 µM) in [14]; 19.3 µg/mL (≈ 33.7 µM) in test [15]. The results for the minimum inhibitory concentration (MIC) in test [16], in test [17] and in [18] were 16.7 µg/mL (≈ 29.1 µM), 8.6 µg/mL (≈ 15 µM) and 10.1 µg/mL (≈ 17.6 µM), respectively.
With `CN(C)c1ccc(/C=N/n2c(-c3ccccc3)nc3c(Br)cc(Br)cc3c2=O)cc1`, the “inhibition zone (IZ)” value is listed as 19 mm in test [1]; 25 mm in test [2]; 21 mm in [3]; 19 mm in [4]; 20 mm in test [5]; 18 mm in [6]. The “inhibition zone (IZ)” value in [7] is 23 mm; in test [8], 19 mm; in test [9], 22 mm. Also, the minimum inhibitory concentration (MIC) stood at 27.9 µg/mL (≈ 53 µM) in test [10]; 19.8 µg/mL (≈ 37.6 µM) in test [11]; 26.2 µg/mL (≈ 49.8 µM) in test [12]; 30.1 µg/mL (≈ 57.2 µM) in test [13]; 29.1 µg/mL (≈ 55.3 µM) in test [14]; 32.1 µg/mL (≈ 61 µM) in [15]. In addition, the minimum inhibitory concentration (MIC) in test [16] was 22.7 µg/mL (≈ 43.1 µM); in [17], 14.7 µg/mL (≈ 27.9 µM); in [18] it was 15.9 µg/mL (≈ 30.2 µM).
Consider `Cc1ccc(/C=N/n2c(-c3ccccc3)nc3c(Br)cc(Br)cc3c2=O)cc1`, for which the “inhibition zone (IZ)” value in test [1] is given as 18 mm; in test [2], 20 mm; in test [3], 23 mm; in [4], 21 mm; in [5], 24 mm; in test [6] it was 22 mm. Also, the “inhibition zone (IZ)” value in test [7] stood at 19 mm; in test [8] it was 22 mm; in [9] it was 24 mm. Also, the MIC worked out at 31.1 µg/mL (≈ 62.6 µM) in test [10]; 22.6 µg/mL (≈ 45.5 µM) in test [11]; 25.1 µg/mL (≈ 50.5 µM) in [12]; 21.9 µg/mL (≈ 44 µM) in [13]; 19.8 µg/mL (≈ 39.8 µM) in test [14]; 21.2 µg/mL (≈ 42.6 µM) in test [15]. Further, the MIC in test [16] came out at 29.1 µg/mL (≈ 58.5 µM); in test [17], 15.2 µg/mL (≈ 30.6 µM); in [18], 14.6 µg/mL (≈ 29.4 µM).
